Bioassay records from PubChem BioAssay.
IDE cell activ: human IDE activators in live cells, primary screen, fluorescence polarization, HEK cells, FAbeta-B substrate | 340,000 compounds, 0.073% hits | FAbeta-B cleavage; 0% vehicle, 100% cell-free pure enzyme wells | activation, % at 5.96 µM;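 active = activation above the mean of all tested compounds plus 3 SD, set per screening campaign, cut at about 17% in these data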
PHOSPHO1 inh: PubChem AID 1565; Phosphoethanolamine/phosphocholine phosphatase (Homo sapiens), Q8TCT1; recombinant PHOSPHO1, absorbance phosphatase assay; inhibition, % at 13.3 µM; 290,000 compounds, 1.1% hits; in the data active = inhibition above about 60%
Target sequence (Q8TCT1 whole entry, looked up): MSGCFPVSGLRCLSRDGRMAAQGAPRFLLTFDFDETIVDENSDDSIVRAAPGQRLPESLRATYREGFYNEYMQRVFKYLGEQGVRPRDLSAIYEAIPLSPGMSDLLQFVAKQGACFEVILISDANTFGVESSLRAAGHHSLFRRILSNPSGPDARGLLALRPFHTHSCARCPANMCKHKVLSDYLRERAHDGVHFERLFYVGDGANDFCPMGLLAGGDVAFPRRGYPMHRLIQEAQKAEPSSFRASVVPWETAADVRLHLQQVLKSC
procasp7 counter: procaspase-7 activators, primary screen, counter-screen for procaspase-3 activator project, biochemical, absorbance, HTS, human; Caspase-7 (Homo sapiens), P55210; recombinant procaspase-7, Ac-DEVD-pNA absorbance 405 nm; D23A/D198A/D206A triple mutant, cannot self-cleave; scale: DMSO 0, 5 µM enzyme 100; activation, % at 8.5 µM; 330,000 compounds, 0.093% hits; AID 463210, 2010;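 active = percent activation above the screen-wide mean plus 3 SD, cut at about 25% in these data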
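signal = Epi-absorbance of released pNA at 405 nm, two timepoints | assay system = Uncleavable procaspase-7 mutant enzyme | reagent = Ac-DEVD-pNA substrate, 400 µM as added | times = 1 h enzyme–compound preincubation and 2 h substrate reaction, both 25 °C | benchmarks = low DMSO alone, high DMSO plus 5 µM PC-7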
UBC13 inh: UBC13 polyubiquitin chain formation inhibitors, primary screen, biochemical, TR-FRET, uHTS. Ubiquitin-conjugating enzyme E2 N (Homo sapiens), P61088. AID 485273, 2010. inhibition, % at 20 µM. 330,000 compounds, 0.47% hits; in the data active = inhibition above about 45%, passing the limit was not always enough
Target sequence (P61088 whole entry, looked up): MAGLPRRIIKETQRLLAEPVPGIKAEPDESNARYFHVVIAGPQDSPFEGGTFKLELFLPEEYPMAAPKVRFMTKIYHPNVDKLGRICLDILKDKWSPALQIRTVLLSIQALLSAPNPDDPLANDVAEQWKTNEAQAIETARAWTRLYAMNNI
procasp3 activ: activators of human procaspase-3 D3A mutant, primary screen, biochemical, absorbance, PC-3 D3A mutant, single concentration. Caspase-3 (Homo sapiens), P42574. recombinant procaspase-3 D3A, Ac-DEVD-pNA absorbance 405 nm. activation, % at 8.5 µM. 330,000 compounds, 0.11% hits;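 active = activation above the mean of all tested compounds plus 3 SD, cut at about 21% in these data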;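 note: 0% = DMSO alone and 100% = DMSO wells spiked with extra 5 µM PC-3 D3A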
Target sequence (P42574 whole entry D9A/D28A/D175A): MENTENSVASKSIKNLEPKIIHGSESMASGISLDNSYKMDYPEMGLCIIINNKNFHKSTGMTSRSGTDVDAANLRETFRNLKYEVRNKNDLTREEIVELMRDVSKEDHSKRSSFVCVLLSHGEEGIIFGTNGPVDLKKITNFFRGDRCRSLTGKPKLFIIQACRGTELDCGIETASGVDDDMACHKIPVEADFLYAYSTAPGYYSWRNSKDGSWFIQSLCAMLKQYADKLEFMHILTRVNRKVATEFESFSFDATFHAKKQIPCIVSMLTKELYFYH
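Technique: 405 nm absorbance of p-nitroaniline, reads at 0 and 120 min; Test system: Procaspase-3 D3A mutant; Incubation: 1 h enzyme-compound preincubation, then 2 h substrate reaction, 25 °C; Repeats: singlicate, each compound tested once; Benchmarks: low control DMSO wells, high control DMSO plus 5 µM PC-3 D3A.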
IDE cell inh: human IDE inhibitors in live cells, primary screen, fluorescence polarization, HEK cells, FAbetaB substrate; FAbetaB cleavage; 320,000 compounds, 0.41% hits; inhibition, % at 5.59 µM; AID 434962, 2010;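 active = percent inhibition above the average of all tested compounds plus 3 SD, set per screening campaign, cut at about 16% in these data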;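 note: IDE supplied by intact live HEK cells; FP after avidin binding of uncleaved biotin substrate so inhibition keeps polarization high; 0% = DMSO wells and 100% = 60 µM reference IDE inhibitor Ii1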
IDE inh confirm: human IDE inhibitors in live cells, confirmation, fluorescence polarization, HEK cells, FAbetaB substrate; shares compounds with IDE cell inh; FAbetaB cleavage; inhibition, % at 5.59 µM; 1,200 compounds, 51% hits; AID 435028, 2010;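 active = mean inhibition across triplicate wells above the cutoff set by the earlier primary insulin-degrading enzyme screen, cut at about 16% in these data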;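 note: 0% = DMSO wells and 100% = 60 µM reference IDE inhibitor Ii1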
HEK cytotox: cytotoxicity in HEK cells, cytotoxicity control for IDE inhibitor project, cell-based, luminescence; inhibition, % at 5.59 µM; shares compounds with IDE cell inh; HEK293 cytotoxicity, ATP luminescence; 1,200 compounds, 28% hits; in the data active = inhibition above about 22%;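 note: 0% = vehicle wells and 100% = reference cytotoxic drug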
procasp7 triplic: procaspase-7 activators, counter-screen for procaspase-3 activator project, biochemical, absorbance, triplicate, human | shares compounds with procasp3 activ | recombinant procaspase-7, Ac-DEVD-pNA absorbance; asp23/198/206-to-Ala mutant, cannot self-cleave | 210 tested, under 10 active | activation, % at 8.5 µM;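 active = mean activation above a set limit taken from an earlier procaspase-7 screen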;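 note: 0% = DMSO wells and 100% = DMSO plus 5 µM procaspase-7 enzyme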
proCasp3 confirm: activators of human procaspase-3 D3A mutant, confirmation, biochemical, absorbance, PC-3 D3A mutant, triplicate; 210 compounds, 10% hits; shares compounds with procasp3 activ; activation, % at 8.5 µM; recombinant PC-3 D3A, Ac-DEVD-pNA absorbance 405 nm; 100% is higher-enzyme control; AID 488954, 2010;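 active = mean activation above a set limit carried over from the earlier primary screen, cut at about 22% in these data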
PC3 dual counter: procaspase-3 activators, counter-screen for dual procaspase-3/7 activator project, biochemical, absorbance, PC-3 D3A mutant, human. shares compounds with procasp7 counter. recombinant PC-3 D3A, Ac-DEVD-pNA absorbance 405 nm; aspartates 9, 28, 175 changed to alanine; 100% = enzyme control. activation, % at 8.5 µM. 290 tested, under 10 active;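 active = mean percent activation across triplicates above a set limit taken from the earlier primary procaspase-3 screen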;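 note: 0% = DMSO wells and 100% = DMSO wells with 5 µM added PC-3 D3A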
PC7 dual conf: activation of procaspase-7 enzyme – biochemical, absorbance, human, dual procaspase-3/-7 activator project, confirmation; recombinant procaspase-7, Ac-DEVD-pNA absorbance 405 nm; D23A/D198A/D206A mutant that cannot self-cleave; activation, % at 8.5 µM; 290 tested, under 10 active; shares compounds with procasp7 counter;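 active = mean activation above a set limit carried over from the earlier primary screen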;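 note: 0% = DMSO only and 100% = DMSO with added 5 µM PC-7 enzyme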
* = called active by the depositor; / = no result given. Rows were chosen to be rich in hits. Some 1.9% of all compounds tested hit in one or more screens of this group.

SMILES	IDE cell activ	PHOSPHO1 inh	procasp7 counter	UBC13 inh	procasp3 activ	IDE cell inh	IDE inh confirm	HEK cytotox	others
OCCOc1cccc(CN2CCC(CO)(CCOc3ccccc3)CC2)c1	-0.8	45.4	5.6	11.9	25.3*	-0.7	/	/	procasp7 triplic=2.0;proCasp3 confirm=4.6
CCc1ccc(N2CCN(C(=O)N3CCOCC3)CC2)cc1	1.5	-13.2	10.7	0.0	24.0*	3.0	/	/	procasp7 triplic=2.7;proCasp3 confirm=5.4
O=C1c2ccccc2C(=O)N1c1ccc(Cl)cc1	/	-11.4	1.2	1.6	2.7	-0.5	/	/
COc1ccc2cc(C(c3nnnn3C(C)(C)C)N3CCc4ccccc4C3)c(=O)[nH]c2c1 (stereo unspecified)	/	34.7	-22.6	-10.7	-20.7	5.8	/	/
Cc1ccc(COc2ccsc2C(=O)O)cc1	1.4	60.9*	/	/	/	/	/	/
Cc1ccc(Cn2c(=O)c3cccnc3n(CC(=O)Nc3cccc(C(F)(F)F)c3)c2=O)cc1	6.3	0.3	41.5*	-0.8	0.9	2.9	/	/	PC3 dual counter=-1.1;PC7 dual conf=-1.3
CC(C)(C)C(=O)Nc1ccc(C(=O)COC(=O)C2=COCCO2)cc1	-1.2	/	/	-1.6	/	/	/	/
Cc1ccc(C(=O)c2sc(Nc3ccccc3)c(C#N)c2N)cc1	0.9	-6.2	-53.8	4.0	2.2	3.1	/	/
COc1cc(/C=C2\SC(=S)N(C(C(=O)O)c3ccccc3)C2=O)ccc1O (stereo unspecified)	-104.8	32.7	-13.4	-37.5	-15.1	64.2*	174.3*	5.6
c1ccc(Cc2nnc3sc(-c4cccs4)nn23)cc1	4.1	17.5	5.3	5.8	-4.8	-0.1	/	/
COc1ccc(/C=C2\N=C3CCCCCN3C2=O)cc1OC	0.4	20.5	1.7	1.3	6.8	0.6	/	/
Cc1c(C)c2ccc(OC(C)C(=O)NCc3ccccn3)cc2oc1=O (stereo unspecified)	-2.5	23.5	-7.3	6.5	23.0*	7.5	/	/	procasp7 triplic=1.7;proCasp3 confirm=6.1
O=C(C1=NN(c2ccccc2)C2C(=O)N(c3ccccc3)C(=O)C12)c1ccccc1 (stereo unspecified)	-19.7	10.7	40.8*	8.2	26.3*	18.7*	23.1*	12.0	PC3 dual counter=40.3*;PC7 dual conf=27.5*
O=C(C1=NN(c2ccccc2)C2C(=O)N(c3ccccc3Cl)C(=O)C12)c1ccccc1 (stereo unspecified)	-20.7	-8.6	47.5*	/	30.3*	24.0*	28.9*	10.6	PC3 dual counter=45.5*;PC7 dual conf=34.1*
O=C1NC(c2ccccc2)N=C2Oc3ccccc3C=C12 (stereo unspecified)	-3.8	/	/	/	/	/	/	/
CC(C)(C)c1ccc(OCC(O)CN2CCOCC2)cc1 (stereo unspecified)	6.1	/	-3.6	5.7	0.5	6.3	/	/
COc1ccc(-c2csc(NC(=O)c3cccc(N4C(=O)CCC4=O)c3)n2)cc1OC	1.1	/	5.4	21.4	5.5	3.6	/	/
Cc1ccccc1C(=O)N1CCN=C1SCc1ccc([N+](=O)[O-])cc1	5.3	68.5*	10.3	-6.3	1.6	1.6	/	/
Cc1ccc(N2C(=O)C3C(C(=O)c4ccccc4)=NN(c4ccccc4)C3C2=O)cc1 (stereo unspecified)	-5.7	-32.1	18.1	8.0	7.2	3.4	/	/
CCCc1cc(=O)oc2cc(OC(=O)CN3C(=O)NC4(CCCC4)C3=O)ccc12	2.3	/	14.6	14.0	25.6*	-7.4	/	/	procasp7 triplic=-21.7;proCasp3 confirm=-13.1
[O-][n+]1onc2c1C(N1CCOCC1)CCC2N1CCOCC1 (stereo unspecified)	-0.1	6.4	11.1	-2.4	67.6*	3.4	/	/	procasp7 triplic=4.5;proCasp3 confirm=4.8
CN(C)CCCNC(=O)c1cc(C(=O)c2cccc(Cl)c2Cl)c[nH]1	5.8	36.9	20.2	11.2	2.8	-1.6	/	/
O=C(CN1C(=O)NC2(CCCC2)C1=O)OCc1c(F)cccc1Cl	1.3	/	14.6	-1.8	-22.2	-4.2	/	/
CC(Oc1ccc(-c2ccccc2)cc1)C(=O)N/N=C/c1cccnc1 (stereo unspecified)	-7.7	27.9	-1.9	6.7	-1.0	12.8	/	/
Cc1ccc(O)c(C(=O)c2cc(C#N)c(=O)n(-c3nccs3)c2)c1	-42.8	10.9	-9.6	-18.1	-1.4	51.1*	65.3*	9.9
